ChEMBL document CHEMBL1687824, “Overexpression of patA and patB, which encode ABC transporters, is associated with fluoroquinolone resistance in clinical isolates of Streptococcus pneumoniae” (2011)
In brackets after ≈: the same amount, converted by molar mass.

Columns and labels:
Format in all cases: functional
Streptococcus pneumoniae [1] = assay: Antibacterial activity against wild type Streptococcus pneumoniae M4 NCTC 7465 type 1 by standardized agar doubling dilution method
In short: (§1)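 MIC by agar doubling dilution following BSAC guidelines. Strains grown in brain heart infusion broth 24 h at 37°C in 5% CO2. Where an efflux pump inhibitor applies, MIC redetermined with reserpine at 20 μg/ml or sodium orthovanadate at 50 μM. Synergy taken as a fall in MIC of ≥2 dilutions with inhibitor present. Dye resistance defined relative to R6 (both dyes ≥2 dilutions higher).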

Streptococcus pneumoniae [2] = assay: Antibacterial activity against Streptococcus pneumoniae M50B overexpressing patA, patB and inactivated patB with single mutation by standardized agar doubling dilution method
In short: (§2)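 MICs were determined by agar doubling dilution following BSAC guidelines, with no efflux inhibitor. Strains were grown in brain heart infusion broth for 24 h at 37°C in 5% CO2. Species identity was confirmed by Gram stain, optochin sensitivity and capsule test. Control strain R6 was tested alongside.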

Streptococcus pneumoniae [3] = assay: Antibacterial activity against fluoroquinolone-resistant Streptococcus pneumoniae M98 FQ-R overexpressing patA, patB by standardized agar doubling dilution method in presence of 50 uM sodium orthovanadate efflux pump inhibitor
In short: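 Clinical S. pneumoniae isolates grown in BHI broth 24 h at 37°C in 5% CO2. MICs by agar doubling dilution per BSAC guidelines, alone or with efflux inhibitor reserpine (20 μg/ml) or sodium orthovanadate (50 μM). Synergy defined as ≥2-dilution MIC reduction in presence of inhibitor.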

Streptococcus pneumoniae [4] = assay: Antibacterial activity against dye-resistant Streptococcus pneumoniae M55 DR overexpressing patA, patB by standardized agar doubling dilution method; in short: as §2
Streptococcus pneumoniae [5] = assay: Antibacterial activity against Streptococcus pneumoniae M304 overexpressing patA, patB and inactivated patA with single mutation by standardized agar doubling dilution method in presence of 20 ug/ml reserpine efflux pump inhibitor
In short: (§3)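 MICs determined by BSAC standardized agar doubling dilution. Strains were grown in brain heart infusion broth for 24 h at 37°C in 5% CO2. Inhibitor arms had reserpine at 20 μg/ml or sodium orthovanadate at 50 μM in the agar. Mutants were made by transforming magellan2 insertion amplimers into clinical isolates and selecting on spectinomycin 100 mg/liter, with a no-DNA spontaneous-mutation control.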

Streptococcus pneumoniae [6] = assay: Antibacterial activity against fluoroquinolone-resistant Streptococcus pneumoniae M97 FQ-R overexpressing patA, patB by standardized agar doubling dilution method in presence of 20 ug/ml reserpine efflux pump inhibitor
In short: (§4)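 MIC by agar doubling dilution per BSAC guidelines; strains pregrown in brain heart infusion broth 24 h, 37°C, 5% CO2. MICs measured alone and with efflux pump inhibitors reserpine (20 μg/ml) or sodium orthovanadate (50 μM); synergy defined as ≥2-dilution MIC reduction in presence of inhibitor.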

Streptococcus pneumoniae [7] = assay: Antibacterial activity against fluoroquinolone, dye-resistant Streptococcus pneumoniae M50 overexpressing patA, patB by standardized agar doubling dilution method; in short: as §1
Streptococcus pneumoniae [8] = assay: Antibacterial activity against Streptococcus pneumoniae M311 overexpressing patA, patB and inactivated patA with single mutation by standardized agar doubling dilution method in presence of 50 uM sodium orthovanadate efflux pump inhibitor; in short: as §3
Streptococcus pneumoniae [9] = assay: Antibacterial activity against fluoroquinolone, dye-susceptible Streptococcus pneumoniae M295 S overexpressing patA, patB by standardized agar doubling dilution method; in short: as §1
Streptococcus pneumoniae [10] = assay: Antibacterial activity against Streptococcus pneumoniae M309 overexpressing patA, patB and inactivated patB with single mutation by standardized agar doubling dilution method in presence of 20 ug/ml reserpine efflux pump inhibitor; in short: as §3
Streptococcus pneumoniae [11] = assay: Antibacterial activity against Streptococcus pneumoniae M298 overexpressing patA, patB and inactivated patA with single mutation by standardized agar doubling dilution method in presence of 20 ug/ml reserpine efflux pump inhibitor; in short: as §3
Streptococcus pneumoniae [12] = assay: Antibacterial activity against Streptococcus pneumoniae M304 overexpressing patA, patB and inactivated patA with single mutation by standardized agar doubling dilution method; in short: as §3
Streptococcus pneumoniae [13] = assay: Antibacterial activity against Streptococcus pneumoniae M300 overexpressing patA, patB and inactivated patA with single mutation by standardized agar doubling dilution method; in short: as §3
Streptococcus pneumoniae [14] = assay: Antibacterial activity against Streptococcus pneumoniae M55B overexpressing patA, patB and inactivated patB with single mutation by standardized agar doubling dilution method in presence of 50 uM sodium orthovanadate efflux pump inhibitor
In short: (§5)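 MICs were determined by BSAC agar doubling dilution in the presence of sodium orthovanadate at 50 μM. Cultures were grown in BHI broth for 24 h at 37°C in 5% CO2, with R6 as control. Synergy was defined as an MIC reduction of ≥2 dilutions with the inhibitor present.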

Streptococcus pneumoniae [15] = assay: Antibacterial activity against Streptococcus pneumoniae M319 overexpressing patA, patB and inactivated patB with single mutation by standardized agar doubling dilution method; in short: as §2
Streptococcus pneumoniae [16] = assay: Antibacterial activity against dye-resistant Streptococcus pneumoniae by standardized agar doubling dilution method; in short: as §1
Streptococcus pneumoniae [17] = assay: Antibacterial activity against Streptococcus pneumoniae M317 overexpressing patA, patB and inactivated patB with single mutation by standardized agar doubling dilution method in presence of 20 ug/ml reserpine efflux pump inhibitor
In short: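 MICs were determined by BSAC agar doubling dilution in the presence of reserpine at 20 μg/ml. Strains were grown in BHI broth for 24 h at 37°C in 5% CO2, with R6 as control. Synergy was defined as an MIC drop of ≥2 dilutions with the inhibitor.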

Streptococcus pneumoniae [18] = assay: Antibacterial activity against Streptococcus pneumoniae M308 overexpressing patA, patB and inactivated patB with single mutation by standardized agar doubling dilution method in presence of 50 uM sodium orthovanadate efflux pump inhibitor; in short: as §3
Streptococcus pneumoniae [19] = assay: Antibacterial activity against fluoroquinolone, dye-resistant Streptococcus pneumoniae M50 overexpressing patA, patB by standardized agar doubling dilution method in presence of 50 uM sodium orthovanadate efflux pump inhibitor; in short: as §1
Streptococcus pneumoniae [20] = assay: Antibacterial activity against Streptococcus pneumoniae M311B overexpressing patA, patB and inactivated patB with single mutation by standardized agar doubling dilution method in presence of 50 uM sodium orthovanadate efflux pump inhibitor; in short: as §3
Streptococcus pneumoniae [21] = assay: Antibacterial activity against Streptococcus pneumoniae M50B overexpressing patA, patB and inactivated patB with single mutation by standardized agar doubling dilution method in presence of 50 uM sodium orthovanadate efflux pump inhibitor; in short: as §5
Streptococcus pneumoniae [22] = assay: Antibacterial activity against fluoroquinolone-resistant Streptococcus pneumoniae M97 FQ-R overexpressing patA, patB by standardized agar doubling dilution method in presence of 50 uM sodium orthovanadate efflux pump inhibitor; in short: as §4
Streptococcus pneumoniae [23] = assay: Antibacterial activity against Streptococcus pneumoniae M304 overexpressing patA, patB and inactivated patA with single mutation by standardized agar doubling dilution method in presence of 50 uM sodium orthovanadate efflux pump inhibitor; in short: as §3
Streptococcus pneumoniae [24] = assay: Antibacterial activity against Streptococcus pneumoniae M86B overexpressing patA, patB and inactivated patB with single mutation by standardized agar doubling dilution method; in short: as §2
Streptococcus pneumoniae [25] = assay: Antibacterial activity against fluoroquinolone, dye-resistant Streptococcus pneumoniae M87 overexpressing patA, patB by standardized agar doubling dilution method; in short: as §1
Streptococcus pneumoniae [26] = assay: Antibacterial activity against Streptococcus pneumoniae M305 overexpressing patA, patB and inactivated patB with single mutation by standardized agar doubling dilution method in presence of 50 uM sodium orthovanadate efflux pump inhibitor; in short: as §3
Streptococcus pneumoniae [27] = assay: Antibacterial activity against Streptococcus pneumoniae M311B overexpressing patA, patB and inactivated patB with single mutation by standardized agar doubling dilution method; in short: as §3

CC[n+]1c(-c2ccccc2)c2cc(N)ccc2c2ccc(N)cc21.[Br-] [HOMIDIUM BROMIDE]
MIC (Streptococcus pneumoniae [1]): 2 µg/mL | MIC (Streptococcus pneumoniae [2]): 0.5 µg/mL | MIC (Streptococcus pneumoniae [3]): 1 µg/mL | MIC (Streptococcus pneumoniae [4]): 16 µg/mL | MIC (Streptococcus pneumoniae [5]): 0.5 µg/mL | MIC (Streptococcus pneumoniae [6]): 0.5 µg/mL | MIC (Streptococcus pneumoniae [7]): 4 µg/mL | MIC (Streptococcus pneumoniae [8]): 8 µg/mL | MIC (Streptococcus pneumoniae [9]): 2 µg/mL | MIC (Streptococcus pneumoniae [10]): 0.5 µg/mL | MIC (Streptococcus pneumoniae [11]): 0.5 µg/mL | MIC (Streptococcus pneumoniae [12]): 0.5 µg/mL | MIC (Streptococcus pneumoniae [13]): 0.5 µg/mL | MIC (Streptococcus pneumoniae [14]): 0.5 µg/mL | MIC (Streptococcus pneumoniae [15]): 0.5 µg/mL | MIC (Streptococcus pneumoniae [16]): 16 µg/mL | MIC90 (Streptococcus pneumoniae [16]): 16 µg/mL | MIC (Streptococcus pneumoniae [17]): 0.5 µg/mL | MIC (Streptococcus pneumoniae [18]): 0.5 µg/mL | MIC (Streptococcus pneumoniae [19]): 1 µg/mL | MIC (Streptococcus pneumoniae [20]): 8 µg/mL | MIC (Streptococcus pneumoniae [21]): 0.5 µg/mL | MIC (Streptococcus pneumoniae [22]): 1 µg/mL | MIC (Streptococcus pneumoniae [23]): 0.25 µg/mL | MIC (Streptococcus pneumoniae [24]): 0.5 µg/mL | MIC (Streptococcus pneumoniae [25]): 4 µg/mL | MIC (Streptococcus pneumoniae [26]): 0.25 µg/mL | MIC (Streptococcus pneumoniae [27]): 0.5 µg/mL

O=C(O)c1cn(C2CC2)c2cc(N3CCNCC3)c(F)cc2c1=O [CIPROFLOXACIN]
MIC (Streptococcus pneumoniae [1]): 1 µg/mL (≈ 3.02 µM) | MIC (Streptococcus pneumoniae [2]): 4 µg/mL (≈ 12.1 µM) | MIC (Streptococcus pneumoniae [3]): 32 µg/mL | MIC (Streptococcus pneumoniae [4]): 0.25 µg/mL (≈ 0.754 µM) | MIC (Streptococcus pneumoniae [5]): 1 µg/mL | MIC (Streptococcus pneumoniae [6]): 4 µg/mL | MIC (Streptococcus pneumoniae [7]): 64 µg/mL (≈ 193 µM) | MIC (Streptococcus pneumoniae [8]): 4 µg/mL | MIC (Streptococcus pneumoniae [9]): 1 µg/mL (≈ 3.02 µM) | MIC (Streptococcus pneumoniae [10]): 1 µg/mL | MIC (Streptococcus pneumoniae [11]): 8 µg/mL | MIC (Streptococcus pneumoniae [12]): 4 µg/mL (≈ 12.1 µM) | MIC (Streptococcus pneumoniae [13]): 2 µg/mL (≈ 6.04 µM) | MIC (Streptococcus pneumoniae [14]): 2 µg/mL | MIC (Streptococcus pneumoniae [15]): 16 µg/mL (≈ 48.3 µM) | MIC (Streptococcus pneumoniae [16]): 0.25 µg/mL (≈ 0.754 µM) | MIC90 (Streptococcus pneumoniae [16]): 0.25 µg/mL (≈ 0.754 µM) | MIC (Streptococcus pneumoniae [17]): 8 µg/mL | MIC (Streptococcus pneumoniae [18]): 0.12 µg/mL | MIC (Streptococcus pneumoniae [19]): 32 µg/mL | MIC (Streptococcus pneumoniae [20]): 4 µg/mL | MIC (Streptococcus pneumoniae [21]): 4 µg/mL | MIC (Streptococcus pneumoniae [22]): 8 µg/mL | MIC (Streptococcus pneumoniae [23]): 2 µg/mL | MIC (Streptococcus pneumoniae [24]): 1 µg/mL (≈ 3.02 µM) | MIC (Streptococcus pneumoniae [25]): 32 µg/mL (≈ 96.6 µM) | MIC (Streptococcus pneumoniae [26]): 8 µg/mL | MIC (Streptococcus pneumoniae [27]): 8 µg/mL (≈ 24.1 µM)
